NadD inh – NadD (S. aureus) enzyme inhibition; inhibition, % at 20 µM; hit rate 0.78% among 360,000; purified NadD enzyme, colorimetric absorbance read-out; in the data active = inhibition above about 26%
core dimer inh – HCV core protein dimerization inhibition | TR-FRET GST/Flag-core106 dimerization, 1536-well | inhibition, % at 5 µM | hit rate 0.33% among 300,000 | AID 1899;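 active = inhibition above the mean of all tested compounds plus 3 SD, set per screening campaign, cut at about 45% in these data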
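System: GST-tagged and Flag-tagged HCV core protein residues 1-106 / Input: core106 proteins, GST 13.5 nM and Flag 17 nM / Buffer or medium: KF-containing HEPES buffer, pH 7.45, DTT, CHAPS, BSA / Probe or stimulus: Eu-anti-GST and XL665-anti-Flag labelled anti-tag antibodies / Schedule: 4 h, 22.5 °C incubation / Technique: TR-FRET 671 and 617 nm emission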
TbMetRS inhib – blocks T. brucei methionyl-tRNA synthetase activity. inhibition, % at 11.9 µM. hit rate 0.4% among 360,000. AID 624268. purified T. brucei MetRS, ATP depletion, Kinase-Glo luminescence;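 active = inhibition above a per-plate cutoff of the control wells' mean inhibition plus 3 SD, cut at about 5.5% in these data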;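 also: 0% = DMSO wells median and 100% = median of wells with control inhibitor compound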
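assay system = parasite MetRS enzyme | timing = 15 min preincubation, 2 h reaction, all 25 °C | evaluation = percent inhibition relative to median high and low control wells | medium = HEPES buffer containing pyrophosphatase, BSA, spermine, DTT | compound = single dose, 11.9 µM final nominal, 0.9% final DMSO | detection = Kinase-Glo luminescence, ATP depletion format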
DSG3 Ab inh – human desmoglein-3 autoantibody binding inhibition; DSG3-coupled beads, scFv-anti-DSG3-GFP binding, flow cytometry; stronger effect = lower value; binding (percent of control), % at 10 µM; hit rate 0.48% among 310,000; AID 588358;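 active = binding more than 3 SD below its plate's average and above zero; inconclusive = below that plate limit but binding exactly zero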;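 also: hits lower antibody fragment binding to DSG3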
Rce1 inhib – inhibitors of yeast Ras-converting enzyme | Q03530 | yeast membranes, quenched prenylated peptide cleavage fluorescence | calls only | hit rate 0.27% among 290,000;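 active = fall in fluorescence gain of 50% or more versus controls, with final raw signal at or below 3038400; inconclusive = same 50% fall but final raw signal above 3038400; inactive = fall in fluorescence gain under 50%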;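 also: plate controls were neutral control wells for no effect and wells lacking membranes for full effect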
* = called active by the depositor; i = inactive; ? = inconclusive; · = no result shown; + = active, no number. An excerpt weighted towards active compounds, which were near 1.9% of everything screened.

SMILES	NadD inh	core dimer inh	TbMetRS inhib	DSG3 Ab inh	Rce1 inhib
COc1ccc(NC(=O)CN(C)CC(=O)Nc2cccc(C(C)=O)c2)cc1	0	-6	1	113	i
CN(C)S(=O)(=O)c1ccc2c(c1)C(=NO)c1cc(S(=O)(=O)N(C)C)ccc1-2	-5	5	1	76*	i
NS(=O)(=O)c1ccc(CCN2C(=O)/C(=C\c3ccc(Cl)cc3)SC2=S)cc1	33*	9	-1	105	i
Cc1nc2ccccc2c(=O)n1/N=C/c1ccccc1O	-1	-1	-1	85	i
COc1ccc(-c2c(C#Cc3ccsc3)c3cc(-c4ccc5cc[nH]c5c4)ccc3n2C)cc1	22	·	0	97	·
COC(=O)CN1C(=S)N(c2ccc(F)cc2)C(=O)C1CC(=O)Nc1ccc(F)cc1 (configuration not stated)	-1	-1	1	104	i
Cc1cccc(NC(=O)COC(=O)CSc2ccccc2)c1C	-4	·	0	102	·
COc1ccc(C[C@H]2c3cc(O)c(OC)cc3CC[N+]2(C)[O-])cc1O (some centres not stated)	1	-29	0	99	+
CCN1CCN(c2ccc(NC(=O)c3cccc(OCc4ccccc4)c3)cc2)CC1	4	-3	-1	·	+
O=C(COC(=O)Cc1ccc(-c2ccccc2)cc1)NCc1ccc(F)cc1	6	8	1	19*	i
COCCCN1C(=O)C(CC(=O)NCCCCc2ccccc2)CC(C(=O)N2CCOCC2)=C1C (configuration not stated)	2	·	0	103	·
COc1ccc(C2c3c(ncn(CCCO)c3=N)Oc3ccc4ccccc4c32)cc1 (configuration not stated)	-8	-2	-1	110	+
CC1Oc2ccccc2C=C1/C=N/NC(=O)[C@@H](C)NC(=O)OC(C)(C)C (some centres not stated)	-3	-2	-1	96	+
Cc1cc(C)n(-c2nc3ccccc3c(=O)n2OCC(=O)N(C)C)n1	7	-6	-1	108	+
Cc1ccc(-c2nn(-c3ccccc3)cc2C=C2SC(=S)N(CCS(=O)(=O)O)C2=O)cc1	30*	·	1	·	·
CCCCc1cc(=O)oc2cc(C)c(CN3CCCC3)c(O)c12	14	51*	-1	89*	i
CCc1ccc(N2Cc3ccccc3C2)cc1	13	17	0	91	i
CCC1=NN2C(=N)/C(=C/c3ccc(OS(=O)(=O)c4ccccc4)c(OC)c3)C(=O)N=C2S1	82*	10	0	100	·
COc1ccc(NC(=O)c2cc(-c3ccco3)nc3ccccc23)cc1	6	13	0	65*	i
CCC(=O)Nc1sc2c(c1C(N)=O)CCN(Cc1ccccc1)C2	-4	-8	0	83	i
CN(C)Cc1cc(O)c(CN(C)C)cc1O	13	1	1	92*	i
O=[N+]([O-])c1ccc(N2N=C(c3ccco3)CC2c2ccccc2)cc1 (configuration not stated)	7	87*	-1	195	i
CCN(CC)S(=O)(=O)c1ccc(N/N=C/c2cc(OC)c(OC)cc2OC)nc1	2	-2	0	63*	i
Cc1cc(C(=O)Nc2cccc(NC(=O)c3ccco3)c2)ccc1[N+](=O)[O-]	-7	·	0	·	i
O=C(C[C@H]1C[C@H](C(=O)N2CCCCC2)[C@@]2(CCc3ccccc3)c3[nH]c4cc(-c5ccco5)ccc4c3CCN2C1=O)NCc1ccco1	51*	·	-2	96	·
SMILES	NadD inh	core dimer inh	TbMetRS inhib	DSG3 Ab inh	Rce1 inhib
COc1ccc(OC)c2sc(NC(=O)C3=COCCO3)nc12	-2	-18	-1	105	i
CSc1sc(C(=O)NCC2CC2)c2c1S(=O)(=O)N(C)c1ccccc1-2	0	-3	0	93*	i
COc1ccc(OC)c(-c2c3cc(O)c(=O)cc-3oc3cc(O)c(O)cc23)c1	39*	39	3	85	·
COc1cc(NC(=O)C/C(C)=N/NC(=O)Cc2ccc(Cl)cc2)c(OC)cc1Cl	2	2	0	111	i
CCC1=NN2C(=N)/C(=C\c3ccc(OCCOc4ccc(NC(C)=O)cc4)cc3)C(=O)N=C2S1	13	0	0	103	i
COc1ccc(C(=O)/C=C\c2ccc(NC(=O)c3cccs3)cc2)cc1	-5	3	0	97	i
COc1ccc(-n2c(SCc3ccc([N+](=O)[O-])cc3)nnc2-c2ccc(C)cc2)cc1	2	17	-1	133	+
COC(=O)CC(N)c1ccc(OC)c2ccccc12 (configuration not stated)	3	-5	0	96	i
Cc1cc2c(cc(C(=O)OCC(=O)NC3CCCCC3)n2C)o1	-7	·	-1	94	·
COc1cc(NS(=O)(=O)c2ccc(NC(=S)NC(=O)/C=C/c3ccc(OC)c(OC)c3)cc2)ncn1	26	19	-1	100	i
COC(=O)c1cnn2c3c(c(C)nc12)CCCC3	-4	0	-1	104	+
Cc1ccc2cc(C#N)c(N3CCCN(C(=O)C4CCCO4)CC3)nc2c1C (configuration not stated)	0	39	0	99	i
CCc1cc(=O)oc2cc(C)c(CN3CCCC(C)C3)c(O)c12 (configuration not stated)	5	61*	0	100	i
O=C1N=C(N2CCCC2)S/C1=C\c1cn[nH]c1-c1ccccc1	·	-13	·	·	i
Cc1ccc(/C=N/NC(=O)CCCOc2ccc(Cl)cc2Cl)cc1	-10	-5	2	108	i
COc1cccc(C(=O)Nc2ccc(NC(=O)Cc3ccccc3)cc2)c1	-6	-1	-1	92*	i
O=C(NCc1nc(-c2ccccc2)no1)Nc1ccc(F)cc1	-9	3	0	91	i
CCOc1ccc2c(c1)C(c1ccccc1)=NNC(c1ccccc1)=N2	7	2	0	92	i
CC(=O)Nc1ccc(S(=O)(=O)N2CCN(c3nnnn3-c3ccccc3)CC2)cc1	-3	1	-1	94	i
O=C(COC(=O)CCN1C(=O)/C(=C\C=C\c2ccccc2)SC1=S)Nc1cc(F)ccc1F	35*	60*	0	91	i
CCCCCCCCC[n+]1cccc2c3ccccc3ccc21	6	4	5.7*	110	i
O=C(CCCCCN1C(=O)c2cccc3cccc(c23)C1=O)NCCO	1	-2	0	73*	i
O=C(NCCCn1ccnc1)/C(=C\c1cccnc1)NC(=O)c1ccco1	-2	2	-1	101	i
COc1ccc(NCc2nnc(SCC(=O)NNC(=O)c3ccc(C)cc3)n2C)cc1	-3	-1	0	109	i
COC(=O)c1ccccc1NC(=O)NCc1ccc2c(c1)OCO2	-8	-3	-1	·	i
Cc1ccc(NC(=O)c2nc[nH]c2C(=O)NCCN(CCNC(=O)c2[nH]cnc2C(=O)Nc2ccc(C)cc2)CCNC(=O)c2[nH]cnc2C(=O)Nc2ccc(C)cc2)cc1	38*	·	0	97	·
COc1cccc(/C=C2\SC(=S)N(CCC(=O)NNC(=O)c3ccccc3OC)C2=O)c1	17	12	0	120	i
COc1ccccc1NC(=O)NCc1nc(-c2ccc(C(F)(F)F)cc2)no1	-6	-5	0	74*	i
